A selection: hits, their analogues and other compounds. The true share with any hit is near 6.4%.
Rev-RRE block: disrupts HIV-1 Rev binding to RRE RNA; P05866; Rev peptide-RRE RNA binding, FRET; inhibition, % at 8 µM; 97,000 compounds, 0.79% hits; AID 704;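 active means inhibition above the screen-wide mean plus 3 SD, cut at about 35% in these data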;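 further: 0% = median DMSO wells and 100% = median Neomycin B control wells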
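assay system = Cy5-tagged RRE RNA duplex with fluorescein-tagged Rev peptide | incubation = 5 + 15 min at 25 °C | also added = labelled Rev peptide | measure = % inhibition of FRET ratio versus controls | benchmarks = DMSO wells as 0% and neomycin B wells as 100% inhibition | measured by = FRET fluorescence readout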
PostGolgi ctrl: yeast control strain growth, post-Golgi counter-screen; AID 738; efflux-deficient yeast background strain, growth absorbance A615, 16 h; 98,000 compounds, 5% hits; inhibition, % at 10 µM
EphB4 antag: blocks human EphB4 binding to ephrin-B2; 97,000 compounds, 0.15% hits; EphB4 LBD / TNYL-RAW-Alexa532 peptide, fluorescence polarization; inhibition, % at 7 µM;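 active means inhibition above the screen-wide mean inhibition plus 3 SD, cut at about 15% in these data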;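 further: 0% = DMSO wells and 100% = excess unlabeled TNYL-RAW peptide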
PostGolgi yeast: growth inhibition of a yeast mutant, post-Golgi transport screen; inhibition, % at 10 µM; post-Golgi transport phenotypic cell assay; AID 739; 98,000 compounds, 0.9% hits;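 further: yeast cells grown in 1536-well plates; yeast grown about 18 h at 30C before absorbance read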
Plk1 PBD FP: blocks phosphopeptide binding to human Plk1 polo box domain. P53350. Plk1 PBD phosphopeptide binding, fluorescence polarization. inhibition, %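 (tested at about 20 µM)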. 97,000 compounds, 0.13% hits. AID 693; in the data active means inhibition above about 34%, passing the limit was not always enough
Target sequence (P53350 whole entry, looked up, the tested form may be a part): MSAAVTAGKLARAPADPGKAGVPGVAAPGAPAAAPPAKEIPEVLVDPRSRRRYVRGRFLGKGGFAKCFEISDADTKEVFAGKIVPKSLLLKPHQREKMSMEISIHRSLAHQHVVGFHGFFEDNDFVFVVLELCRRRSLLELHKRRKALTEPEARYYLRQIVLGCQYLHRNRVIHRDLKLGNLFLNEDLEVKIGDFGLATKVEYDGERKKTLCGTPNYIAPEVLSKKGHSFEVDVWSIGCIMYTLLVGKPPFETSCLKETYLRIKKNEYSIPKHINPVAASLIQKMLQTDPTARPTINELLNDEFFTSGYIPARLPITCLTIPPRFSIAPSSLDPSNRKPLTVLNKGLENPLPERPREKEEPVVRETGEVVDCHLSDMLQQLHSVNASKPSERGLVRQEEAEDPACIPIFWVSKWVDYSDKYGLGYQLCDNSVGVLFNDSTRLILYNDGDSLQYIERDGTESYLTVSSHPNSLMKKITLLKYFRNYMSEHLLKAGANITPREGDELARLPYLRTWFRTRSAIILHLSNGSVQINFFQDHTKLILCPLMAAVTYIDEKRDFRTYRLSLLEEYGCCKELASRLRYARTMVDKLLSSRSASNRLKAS
PLK1 kinase inh: PLK1 (human) kinase inhibition | P53350 | recombinant PLK1 kinase, TR-FRET peptide phosphorylation | inhibition, % at 10 µM | 97,000 compounds, 0.53% hits;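 active means inhibition of 50% or more in the single-concentration screen; inactive means inhibition below 50%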;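 further: 0% = DMSO max control and 100% = H-89 dihydrochloride min control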
Numbers without * were called inactive; [ ] = remark or other dose. Unless noted, no stated cut-off is given here; in the data, active means inhibition above about 30%; inactive means the rest.

`CCOC(=O)c1ccc(NS(=O)(=O)c2cccc3nsnc23)cc1` gave Rev-RRE block 8, PostGolgi ctrl 9, EphB4 antag 1, PostGolgi yeast 0, Plk1 PBD FP -8 and PLK1 kinase inh -5.
CCN(CC)c1ccc(C=Nc2ccc(N(C)C)cc2)c(O)c1 was read as Rev-RRE block 81*[fluorescence artefact?], PostGolgi ctrl -4, EphB4 antag 2, PostGolgi yeast 8, Plk1 PBD FP -40 and PLK1 kinase inh -8.
Cc1cc(=O)oc2c(CN3CCCCC3)c(O)c(Cl)cc12 was read as Rev-RRE block -1, PostGolgi ctrl -3, EphB4 antag -1, PostGolgi yeast 38*, Plk1 PBD FP 16 and PLK1 kinase inh -19.
Cc1ccc(S(=O)(=O)NC(CC(C)C)C(=O)Oc2ccc3c4c(c(=O)oc3c2)CCC4)cc1 (centres undefined) was read as Rev-RRE block 6, PostGolgi ctrl 16, EphB4 antag 2, PostGolgi yeast 60*, Plk1 PBD FP -4 and PLK1 kinase inh -16.
For Cc1cccc2cc(C(c3nnnn3CC3CCCO3)N3CCc4ccccc4C3)c(=O)[nH]c12 (centres undefined) the results were Rev-RRE block 7, PostGolgi ctrl 1, EphB4 antag 1, PostGolgi yeast 1, Plk1 PBD FP -21 and PLK1 kinase inh 6.
Screening CCSc1nnc(NC(=O)c2cc(C)nc3ccccc23)s1 returned Rev-RRE block 3, PostGolgi ctrl 39*, EphB4 antag -5, PostGolgi yeast -7, Plk1 PBD FP -14 and PLK1 kinase inh -12.
COc1cccc(NC(=O)c2ccco2)c1 was read as Rev-RRE block 4, PostGolgi ctrl 0, EphB4 antag -5, PostGolgi yeast 7, Plk1 PBD FP -6 and PLK1 kinase inh -11.
For COc1ccc(CNC(=O)c2ccc(NS(=O)(=O)c3c(C)noc3C)cc2)cc1 the results were Rev-RRE block 6, PostGolgi ctrl 31*, EphB4 antag 3, PostGolgi yeast 6, Plk1 PBD FP 17 and PLK1 kinase inh -5.
CCCc1cc(C(=O)N2CCN(c3ccccc3C)CC2)cs1 was read as Rev-RRE block 2, PostGolgi ctrl 38*, EphB4 antag 2, PostGolgi yeast -10, Plk1 PBD FP 1 and PLK1 kinase inh -12.
CCCOc1ccc(C(O)C(CN2CCOCC2)c2ccccc2)cc1 (centres undefined) was read as Rev-RRE block 4, PostGolgi ctrl 11, EphB4 antag -8, PostGolgi yeast 11, Plk1 PBD FP 1 and PLK1 kinase inh -9.
For Fc1cccc(-c2cc3nc4c(c(N5CCOCC5)n3n2)CCCC4)c1 the results were PostGolgi ctrl 70* and PostGolgi yeast 16.
CCN(Cc1ccccc1)C(c1ccc(C)cc1)c1nnnn1C(C)(C)CC (centres undefined) was read as Rev-RRE block 10, PostGolgi ctrl 9, EphB4 antag 12, PostGolgi yeast 7, Plk1 PBD FP -13 and PLK1 kinase inh 2.
For O=C(Nc1cccc(-c2cnc3ccccc3n2)c1)c1cccc(NC(=O)c2ccco2)c1 the results were Rev-RRE block 3, PostGolgi ctrl -1, EphB4 antag 0, PostGolgi yeast 2, Plk1 PBD FP 15 and PLK1 kinase inh -13.
For CCOC(=O)C1CCN(S(=O)(=O)Cc2ccccc2)C1=O (centres undefined) the results were Rev-RRE block 15, PostGolgi ctrl 8, EphB4 antag 15*, PostGolgi yeast -1, Plk1 PBD FP 0 and PLK1 kinase inh 0.
CCN(CC)c1ccc(C2C(C(=O)OC(C)C)C(=O)CC(C)(O)C2C(=O)OC(C)C)cc1 (centres undefined) was read as Rev-RRE block 1, PostGolgi ctrl -3, EphB4 antag -2, PostGolgi yeast 9, Plk1 PBD FP -23 and PLK1 kinase inh -17.
Cc1ccc(C(=O)CN(C(=O)c2ccc(Cl)c(Cl)c2)N2C(=O)C3C4C=CC(C4)C3C2=O)cc1 (centres undefined) was read as Rev-RRE block 4, PostGolgi ctrl 29, EphB4 antag 0, PostGolgi yeast 27, Plk1 PBD FP -6 and PLK1 kinase inh -3.
`O=c1[nH]c2cc3c(cc2cc1C(c1nnnn1Cc1ccccc1)N1CCCCCC1)OCCO3` (centres undefined) gave Rev-RRE block 41*, PostGolgi ctrl 25, EphB4 antag -2, PostGolgi yeast -8, Plk1 PBD FP 9 and PLK1 kinase inh 0.
`COC(=O)c1cccc(Nc2nc3ccccc3nc2C)c1` gave Rev-RRE block 14, PostGolgi ctrl 53*, EphB4 antag 1, PostGolgi yeast 16, Plk1 PBD FP -3 and PLK1 kinase inh -8.
Screening CCOc1c2c(nc3ccc(Cl)cc13)CCC2 returned Rev-RRE block -4, PostGolgi ctrl 36*, EphB4 antag 3, PostGolgi yeast 0, Plk1 PBD FP -2 and PLK1 kinase inh -4.
`CN1C(=O)c2ccccc2C(C(=O)O)C1c1cn(C)c2ccccc12` (centres undefined) gave Rev-RRE block 2, PostGolgi ctrl 6, EphB4 antag -10, PostGolgi yeast 10, Plk1 PBD FP -9 and PLK1 kinase inh -2.
For COc1cc2c(cc1OC)C1=C(C#N)CC/C(=N\S(=O)(=O)c3ccccc3)N1CC2 the results were Rev-RRE block 7, PostGolgi ctrl 7, EphB4 antag -9, PostGolgi yeast 3, Plk1 PBD FP -13 and PLK1 kinase inh 61*.
`O=C(OCC(=O)N1CCN(C(=O)c2ccco2)CC1)c1cc(-c2ccccc2)nc2ccccc12` gave Rev-RRE block 7, PostGolgi ctrl 47*, EphB4 antag 5, PostGolgi yeast 44*, Plk1 PBD FP -11 and PLK1 kinase inh -18.
`Cc1ccc(-c2ccc(/C=N/N3C(=O)C4C5C=CC(CC5)C4C3=O)o2)c([N+](=O)[O-])c1` (centres undefined) gave Rev-RRE block 15, PostGolgi ctrl 16, EphB4 antag -1, PostGolgi yeast -4, Plk1 PBD FP -14 and PLK1 kinase inh 0.
`CCOC(=O)C1C(=O)Oc2ccc3ccccc3c2C1C1CCOC1=O` (centres undefined) gave Rev-RRE block 2, PostGolgi ctrl 2, EphB4 antag -1, PostGolgi yeast -5, Plk1 PBD FP 11 and PLK1 kinase inh 63*.
CCOc1ccc(NC(=O)N2CCC(C(=O)c3ccc(F)cc3)CC2)cc1 was read as Rev-RRE block -1, PostGolgi ctrl -2, EphB4 antag -4, PostGolgi yeast -6, Plk1 PBD FP -8 and PLK1 kinase inh -2.
c1coc(CNc2c3c(nc4ccccc24)CCC3)c1 was read as Rev-RRE block 36*, PostGolgi ctrl 3, EphB4 antag 6, PostGolgi yeast 0, Plk1 PBD FP -4 and PLK1 kinase inh 12.
`O=C(CCN1C(=O)c2ccccc2C1=O)Nn1cnnc1` gave PostGolgi ctrl 9 and PostGolgi yeast 1.
`Cc1nn(-c2ccccc2)c2c1C(O)n1c(nc3ccccc31)S2` (centres undefined) gave PostGolgi ctrl 20 and PostGolgi yeast -4.
Screening O=C(Cc1cccs1)Nc1nc2c(s1)CCCC2 returned Rev-RRE block -7, PostGolgi ctrl -3, EphB4 antag -11, PostGolgi yeast 35*, Plk1 PBD FP 1 and PLK1 kinase inh -5.

From PubChem BioAssay
